GalR3 antagonist: antagonists of human GalR3; O60755; HEK293 GalR3-CNG cAMP membrane potential fluorescence; galR3 body fused to GalR1 C-terminus; inhibition, % at 3 µM; 360,000 compounds, 0.44% hits;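 active = inhibition above the screen-wide average plus 3 SD, cut at about 13% in these data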;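 also: forskolin and galanin both at EC90 stimulate the cells; cAMP rise reported by CNG channel membrane potential dye signal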
GPR7 antagonist: antagonists of human GPR7 (neuropeptides B/W receptor 1); P48145; GPR7-expressing cells, fluorescence antagonist assay; inhibition, % at 4.4 µM; 290,000 compounds, 1.1% hits; in the data active = inhibition above about 16%, passing the limit was not always enough;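 also: cells stimulated with the agonist NPW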
Target sequence (P48145 whole entry, looked up): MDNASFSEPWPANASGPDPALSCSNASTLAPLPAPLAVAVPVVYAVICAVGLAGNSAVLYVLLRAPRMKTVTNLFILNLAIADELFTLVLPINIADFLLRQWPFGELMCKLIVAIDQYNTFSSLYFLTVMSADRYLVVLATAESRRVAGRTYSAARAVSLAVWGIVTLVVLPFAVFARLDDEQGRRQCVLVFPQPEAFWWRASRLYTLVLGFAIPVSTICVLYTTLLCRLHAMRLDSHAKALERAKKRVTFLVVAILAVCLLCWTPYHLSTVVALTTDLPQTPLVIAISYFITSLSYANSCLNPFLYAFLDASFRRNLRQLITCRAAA
OX1R antag-1: antagonists of human orexin 1 receptor; CHO/OX1R cells, Fluo-8 calcium fluorescence, orexin A; O43613; 330,000 compounds, 0.43% hits; inhibition, % at 5 µM;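 active = inhibition above its plate's threshold, mean inhibition of all tested compounds on the plate plus 3 SD, cut at about 37% in these data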
OX1R antag-2: antagonists of human orexin 1 receptor (OX1R). OX1R-expressing cells, FRET antagonist read-out. inhibition, % at 6.6 µM. 330,000 compounds, 1.8% hits. AID 485270; in the data active = inhibition mostly above about 38%, no sharp cut-off; inactive = mostly below about 40%
CHO parental Ca: counter-screen: ATP calcium response change in parental CHO cells; parental CHO-K1, ATP-induced calcium, Fluo-8 fluorescence; inhibition, % at 5.6 µM; 330,000 compounds, 0.63% hits; AID 463079;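 active = inhibition above that plate's mean sample inhibition plus 3 SD, cut at about 26% in these data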
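Test system: parental CHO cells; detection: calcium-sensitive Fluo-8 fluorescence; evaluation: percent inhibition of calcium signal; also added: ATP as calcium-mobilizing challenge; repeats: one well per compound; control set: ATP-challenged DMSO wells low, unchallenged DMSO wells high; compound: single nominal dose of 5.6 µM per compound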
Large screens that a line does not name were inactive. Only some compounds are listed: those with a hit (about 3.1% of all), similar ones and a draw of the others.

CCc1ccc(S(=O)(=O)/N=C2\C=C(NS(=O)(=O)c3ccccc3)C(=O)c3ccccc32)cc1	none (no result: OX1R antag-1, OX1R antag-2, CHO parental Ca)
Cc1ccc(NC(=O)NNC(=O)CSC2CCc3ccccc32)c(C)c1 (stereo not given)	none (no result: GPR7 antagonist, OX1R antag-1, OX1R antag-2, CHO parental Ca)
CC(NC(=S)Nc1ccc(OC(F)F)c(Cl)c1)C(C)(C)C (stereo not given)	OX1R antag-1 38, CHO parental Ca 34
O=C(N/N=C/c1cc2c(cc1[N+](=O)[O-])OCO2)c1cccnc1	none
COc1ccc(OC)c([C@@H]2OCCC=C[C@H]2C)c1	none
O=C1c2c(O)ccc(O)c2C(=O)c2c(NCCNCCO)ccc(NCCNCCO)c21	OX1R antag-2 65 (no result: GPR7 antagonist)
C=CCn1c(Sc2ncc([N+](=O)[O-])s2)n[nH]c1=O	OX1R antag-2 57
COc1ccc(OC)c(-c2nnc3n2N=C(c2ccc(OC)c(OC4CCCC4)c2)CS3)c1	none (no result: GPR7 antagonist)
CC(=O)NC(=S)c1c(N)n(Cc2ccccc2)c(=O)n(C)c1=O	GPR7 antagonist 21 (no result: GalR3 antagonist)
CC(C#N)(NC(=O)CN1CCN(S(=O)(=O)c2ccccc2C#N)CC1)C1CC1 (stereo not given)	none (no result: GPR7 antagonist)
Cc1cc(S(=O)(=O)c2ccc([N+](=O)[O-])cn2)ccc1Br	CHO parental Ca 55.2 (no result: GPR7 antagonist)
O=C1C([N+](=O)[O-])=C(O)c2cccc3cccc1c23	none (no result: GalR3 antagonist, OX1R antag-1, OX1R antag-2, CHO parental Ca)
CC1(c2ccccc2)NC(=O)N(NC(=O)COC(=O)c2cc(Br)ccc2O)C1=O (stereo not given)	none (no result: GPR7 antagonist)
COc1ccccc1OCC(=O)Nc1ccc(N2CCCCC2)cc1	none
O=c1[nH]c2ccccc2nc1-c1c[nH]c2ccccc12	OX1R antag-2 62
CCC(C)Sc1cc(-c2nc3ccc(C)cn3c2NCc2ccccc2)ccc1OC (stereo not given)	OX1R antag-1 73, CHO parental Ca 97 (no result: GPR7 antagonist)
CCN(CC(=O)Nc1ccc(NC(C)=O)cc1)C(=O)COc1ccc2ccccc2c1	none (no result: GPR7 antagonist)
CCC1CCCCN1C(=O)COC(=O)c1cc(=O)[nH]c2ccccc12 (stereo not given)	OX1R antag-2 25 (no result: GPR7 antagonist)
CC(C)Cn1c(N)c(C(=O)COC(=O)CC23CC4CC(CC(C4)C2)C3)c(=O)n(C)c1=O	GPR7 antagonist 21, OX1R antag-1 71, CHO parental Ca 61
COc1ccc(OC)c(S(=O)(=O)Oc2ccc(N)c3ccccc23)c1	OX1R antag-2 43 (no result: GPR7 antagonist)
Cc1ccc(OCCC(=O)OCC(=O)c2c(N)n(CC(C)C)c(=O)n(C)c2=O)cc1	none (no result: GPR7 antagonist)
Cc1ccc(/C=N/NC(=O)c2nnn(-c3nonc3N)c2-c2ccc3c(c2)OCO3)s1	OX1R antag-2 43
C#CCOCCOCCOCCNc1nc(N2CCN(C(=O)CCCCCCCCCCNC(=O)[C@H]([C@@H](C)CC)n3cc(CCCCCN)nn3)CC2)nc(N2CCN(C(=O)CCCCCCCCCCNC(=O)[C@@H]([C@H](C)O)n3cc(C)nn3)CC2)n1	none (no result: GalR3 antagonist, GPR7 antagonist)
COc1cccc(OC)c1C(=O)Nc1cccc2c1CCCC2	OX1R antag-2 73
CCOC(=O)CN1C(=O)S/C(=C/c2ccc3c(c2)n(C)c(=O)n3C)C1=O	none
Cc1cc(S(=O)(=O)Nc2ccc(C(=O)NCC3(N4CCCCC4)CCCCC3)cc2)ccc1F	none (no result: GPR7 antagonist)
O=C(Oc1ccc2ccccc2c1)c1ccco1	none
COc1ccc(CCNC(=O)C2CC(c3ccc([N+](=O)[O-])cc3)=NO2)cc1 (stereo not given)	none
CCOc1cccc(N)c1	none (no result: GalR3 antagonist, GPR7 antagonist)
COc1ccc2c(C)cc(SCC(=O)c3ccc4c(c3)OCO4)nc2c1	OX1R antag-2 40
CN1/C(=C\C=C2/SC(=S)N(CC(=O)O)C2=O)C(C)(C)c2ccccc21	OX1R antag-1 77, CHO parental Ca 69
C=CC[C@H]1CC(C)=C[C@H](CC=C)N1C(=O)c1cc(COc2ccccc2SC)on1	CHO parental Ca 44
CC(C)C1O/C(=N/C(=O)Nc2ccc(Cl)c(Cl)c2)NC1=O (stereo not given)	CHO parental Ca 44
COCCn1cnnc1SCC(=O)Nc1cccc(S(=O)(=O)N2CCCCCC2)c1	GPR7 antagonist 20
Fc1ccc(-c2[nH]ncc2CN(CC2CCC2)CC2CCCO2)c(F)c1 (stereo not given)	none
O=C(CSc1nnc(-c2ccccc2Cl)o1)N1CCOCC1	none
Cc1cc(C(=O)CSc2nc3ccccc3c(=O)[nH]2)c(C)n1CC1CCCO1 (stereo not given)	CHO parental Ca 60
COC(=O)c1cccc(S(=O)(=O)N(Cc2ccco2)Cc2cc3ccc(OC)cc3[nH]c2=O)c1	OX1R antag-2 40
CSc1nc(N)n2nc(-c3ccccc3)cc2n1	none
COC(=O)N(NC(=O)C(O)(CCC(C)C)CCC(C)C)c1ccccc1	GPR7 antagonist 24
COc1ccc(NC(=S)NNC(=O)CNc2ccc(Cl)cc2)cc1	none
Cn1cc(C(=O)N/N=C/c2cccc([N+](=O)[O-])c2)c2ccccc21	OX1R antag-2 43
c1ccc(CN2CCN(c3ncnc4c3[nH]c3ccccc34)CC2)cc1	GalR3 antagonist 60.1, CHO parental Ca 46.3
O=[N+]([O-])c1ccc(-c2nnc(-c3ccccc3)c(NCCCO)n2)cc1	OX1R antag-2 38

From PubChem BioAssay
